Source: ChEMBL document CHEMBL4190239, “A novel structural class of coumarin-chalcone fibrates as PPARα/γ agonists with potent antioxidant activities: Design, synthesis, biological evaluation and molecular docking studies” (Eur J Med Chem, 2017)

Legend:
[1] = target: T1, Peroxisome proliferator-activated receptor alpha (Homo sapiens, UniProt Q07869); test: Agonist activity at GAL4-fused PPARalpha LBD (unknown origin) expressed in HEK293 cells assessed as receptor transactivation after 18 hrs by dual luciferase reporter gene assay; format: cell-based
T1 sequence (Q07869 whole entry): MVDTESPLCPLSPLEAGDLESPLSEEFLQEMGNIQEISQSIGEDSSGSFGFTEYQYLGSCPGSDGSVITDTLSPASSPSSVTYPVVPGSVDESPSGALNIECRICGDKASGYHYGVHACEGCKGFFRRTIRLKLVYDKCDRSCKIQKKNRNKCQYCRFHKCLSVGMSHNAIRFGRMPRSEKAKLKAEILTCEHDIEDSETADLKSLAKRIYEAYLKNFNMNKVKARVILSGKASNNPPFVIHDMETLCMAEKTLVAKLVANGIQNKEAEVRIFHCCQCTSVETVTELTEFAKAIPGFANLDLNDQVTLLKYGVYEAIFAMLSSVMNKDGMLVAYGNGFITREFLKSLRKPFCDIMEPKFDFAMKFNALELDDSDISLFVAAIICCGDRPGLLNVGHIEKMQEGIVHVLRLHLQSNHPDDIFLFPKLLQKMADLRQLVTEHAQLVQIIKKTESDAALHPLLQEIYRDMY

[2] = target: T2, Peroxisome proliferator-activated receptor gamma (Homo sapiens, UniProt P37231); test: Agonist activity at GAL4-fused PPARgamma LBD (unknown origin) expressed in HEK293 cells assessed as receptor transactivation after 18 hrs by dual luciferase reporter gene assay; format: cell-based
T2 sequence (P37231 whole entry): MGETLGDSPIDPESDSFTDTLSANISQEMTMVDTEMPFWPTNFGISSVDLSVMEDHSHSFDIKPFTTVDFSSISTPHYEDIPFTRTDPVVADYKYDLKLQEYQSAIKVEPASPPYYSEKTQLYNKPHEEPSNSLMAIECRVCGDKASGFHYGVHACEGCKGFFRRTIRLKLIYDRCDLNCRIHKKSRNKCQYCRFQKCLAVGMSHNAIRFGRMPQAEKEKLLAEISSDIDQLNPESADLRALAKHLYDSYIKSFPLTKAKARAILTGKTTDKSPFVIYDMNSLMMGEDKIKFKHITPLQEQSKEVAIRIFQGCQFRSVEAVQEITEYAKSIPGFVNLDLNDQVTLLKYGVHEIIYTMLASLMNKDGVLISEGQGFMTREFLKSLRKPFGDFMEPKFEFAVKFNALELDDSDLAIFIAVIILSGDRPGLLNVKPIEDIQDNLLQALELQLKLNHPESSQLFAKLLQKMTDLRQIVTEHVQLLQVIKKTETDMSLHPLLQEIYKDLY

[3] = Antioxidant activity assessed as ABTS radical scavenging activity after 30 mins; format: functional
[4] = target: T3, Peroxisome proliferator-activated receptor gamma (Homo sapiens) (UniProt P37231); test: Agonist activity at GAL4-fused PPARgamma LBD (unknown origin) expressed in HEK293 cells assessed as receptor transactivation at 10 uM after 18 hrs by dual luciferase reporter gene assay; format: cell-based
T3 sequence (whole entry): T2 sequence (P37231 whole entry)
In short: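 HEK293 grown in DMEM/10% FBS to 70–80% confluence, plated, switched to FCS-free medium, transiently transfected per well with GAL4-PPARγLBD plasmid (30 ng), reporter (50 ng), renilla normalization vector (20 ng) and pGEM carrier (40 ng). Ligand added 8 h post-transfection for 18 h; firefly and renilla luciferase read by dual-luciferase kit; activation expressed as fold.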

Row | Structure (SMILES) | EC50 ([1]; hek293) | EC50 ([2]; hek293) | IC50 [3] [µM] | fold change (FC) [4] | EC50 ([2]; read-out: EC50) [µM] | EC50 ([1]; read-out: EC50) [µM]
1 | CCOC(=O)C(C)(C)Oc1ccc(C(=O)c2cc3cc(N)ccc3oc2=O)cc1 | Not Active | Not Active | > 100 | – | – | –
2 | CCOC(=O)C(C)(C)Oc1ccc(C(=O)C2Cc3cc(OC)c(OC)cc3OC2=O)cc1 (stereo not given) | – | – | 17.1 | 0.9 | – | –
3 | CCOC(=O)C(C)(C)Oc1ccc(C(=O)C2Cc3ccccc3OC2=O)cc1 (stereo not given) | Not Active | – | 9.4 | – | 39.7 | –
4 | CCOC(=O)C(C)(C)Oc1ccc(C(=O)c2cc3cc(Cl)ccc3oc2=O)cc1 | – | – | > 100 | 0.95 | – | –
5 | CCOC(=O)C(C)(C)Oc1ccc(C(=O)c2cc3cc([N+](=O)[O-])ccc3oc2=O)cc1 | – | – | 18.6 | – | 0.91 | 6.99
6 | CC(C)(Oc1ccc(C(=O)c2cc3c(ccc4ccccc43)oc2=O)cc1)C(=O)O | Not Active | – | > 100 | – | 56.7 | –
7 | CCOC(=O)C(C)(C)Oc1ccc(C(=O)c2cc3cc(OC)c(OC)cc3oc2=O)cc1 | – | – | > 100 | 1.01 | – | –
8 | CC(C)(Oc1ccc(C(=O)c2cc3ccccc3oc2=O)cc1)C(=O)O | – | – | > 100 | – | 3.67 | 11
9 | CCOC(=O)C(C)(C)Oc1ccc(C(=O)c2cc3cc(C(C)(C)C)cc(C(C)(C)C)c3oc2=O)cc1 | – | – | > 100 | 0.81 | – | –
10 | CCOC(=O)C(C)(C)Oc1ccc(C(=O)C2Cc3c(ccc4ccccc34)OC2=O)cc1 (stereo not given) | – | – | 15 | 1.05 | – | –
11 | Cc1ccc2oc(=O)c(C(=O)c3ccc(OC(C)(C)C(=O)O)cc3)cc2c1 | – | – | > 100 | 1.04 | – | –
12 | CCOC(=O)C(C)(C)Oc1ccc(C(=O)c2cc3cc(C)ccc3oc2=O)cc1 | – | – | 8.51 | 1.01 | – | –
13 | Cc1c(C)c2c(c(C)c1O)CCC(C)(C(=O)O)O2 (stereo not given) [TROLOX] | – | – | 24.8 | – | – | –
14 | CCOC(=O)C(C)(C)Oc1ccc(C(=O)c2cc3ccccc3oc2=O)cc1 | – | – | > 100 | – | 5.19 | 12.7
15 | CCOC(=O)C(C)(C)Oc1ccc(C(=O)C2Cc3cc(C)ccc3OC2=O)cc1 (stereo not given) | – | – | 10.3 | 0.8 | – | –
16 | CCOC(=O)C(C)(C)Oc1ccc(C(=O)c2cc3c(ccc4ccccc43)oc2=O)cc1 | – | – | > 100 | 0.83 | – | –
17 | CCOC(=O)C(C)(C)Oc1ccc(C(=O)c2cc3cc(F)ccc3oc2=O)cc1 | Not Active | Not Active | > 100 | – | – | –
